Reference: publication PMC2834874 (Bioorganic & medicinal chemistry letters, 2010)

Legend:
Type in all cases: cell-based
M3 = M3 (Homo sapiens, UniProt P20309); experiment: Potentiation of ~EC20 ACh, calcium mobilization in M3 CHO cells
Outline: (§1)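 Potentiation of an ~EC20 ACh response read as intracellular calcium mobilization in CHO cells expressing single receptor subtypes. M2 and M4 lines are co-transfected with chimeric Gqi5 to couple to calcium, while M3 and M5 lines are used directly. Data are means of independent determinations.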

M5 = target: T1, M5 (Homo sapiens, UniProt P08912); experiment: Potentiation of ~EC20 ACh, calcium mobilization in M5 CHO cells
T1 sequence (P08912 1-532): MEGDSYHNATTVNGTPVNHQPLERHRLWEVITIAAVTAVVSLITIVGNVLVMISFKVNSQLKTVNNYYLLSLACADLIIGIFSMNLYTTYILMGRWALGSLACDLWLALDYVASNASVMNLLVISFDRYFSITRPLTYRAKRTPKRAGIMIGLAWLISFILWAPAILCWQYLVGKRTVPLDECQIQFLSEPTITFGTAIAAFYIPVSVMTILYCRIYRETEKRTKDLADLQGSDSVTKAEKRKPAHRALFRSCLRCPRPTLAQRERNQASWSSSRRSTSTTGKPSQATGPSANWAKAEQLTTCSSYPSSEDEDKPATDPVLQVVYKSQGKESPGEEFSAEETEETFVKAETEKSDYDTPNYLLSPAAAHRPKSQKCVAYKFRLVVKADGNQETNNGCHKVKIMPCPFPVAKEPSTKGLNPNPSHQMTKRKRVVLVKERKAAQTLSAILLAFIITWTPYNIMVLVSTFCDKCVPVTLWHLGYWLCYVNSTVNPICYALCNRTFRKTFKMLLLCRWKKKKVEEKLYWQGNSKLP
Outline: as §1

M1 [1] = target: T2, M1 (Homo sapiens, UniProt P11229); experiment: ACh CRC fold-shift experiments, calcium mobilization in M1 CHO cells
T2 sequence (P11229 1-460): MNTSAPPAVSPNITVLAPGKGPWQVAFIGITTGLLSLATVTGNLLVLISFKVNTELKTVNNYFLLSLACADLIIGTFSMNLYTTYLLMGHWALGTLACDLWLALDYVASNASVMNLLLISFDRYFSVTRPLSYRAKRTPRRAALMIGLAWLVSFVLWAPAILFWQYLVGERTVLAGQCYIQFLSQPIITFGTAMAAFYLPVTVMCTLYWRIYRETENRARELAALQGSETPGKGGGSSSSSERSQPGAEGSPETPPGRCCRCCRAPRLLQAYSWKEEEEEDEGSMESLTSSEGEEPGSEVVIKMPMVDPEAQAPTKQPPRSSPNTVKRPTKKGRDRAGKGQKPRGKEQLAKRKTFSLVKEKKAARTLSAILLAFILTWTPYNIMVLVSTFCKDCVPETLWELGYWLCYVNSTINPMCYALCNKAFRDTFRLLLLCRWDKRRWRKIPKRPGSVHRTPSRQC
Outline: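 ACh concentration-response curve run alone and with the test compound at 10 μM or 30 μM. Intracellular calcium mobilization measured in CHO cells expressing M1. The fold leftward shift of the ACh curve is taken, and intrinsic allosteric agonism is recorded from the response to compound alone. Values are means of at least three independent determinations.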

M2 = target: T3, M2 (Homo sapiens, UniProt P08172); experiment: Potentiation of ~EC20 ACh, calcium mobilization in M2/Gqi5 CHO cells; settings: up to 30 μM
T3 sequence (P08172 1-466): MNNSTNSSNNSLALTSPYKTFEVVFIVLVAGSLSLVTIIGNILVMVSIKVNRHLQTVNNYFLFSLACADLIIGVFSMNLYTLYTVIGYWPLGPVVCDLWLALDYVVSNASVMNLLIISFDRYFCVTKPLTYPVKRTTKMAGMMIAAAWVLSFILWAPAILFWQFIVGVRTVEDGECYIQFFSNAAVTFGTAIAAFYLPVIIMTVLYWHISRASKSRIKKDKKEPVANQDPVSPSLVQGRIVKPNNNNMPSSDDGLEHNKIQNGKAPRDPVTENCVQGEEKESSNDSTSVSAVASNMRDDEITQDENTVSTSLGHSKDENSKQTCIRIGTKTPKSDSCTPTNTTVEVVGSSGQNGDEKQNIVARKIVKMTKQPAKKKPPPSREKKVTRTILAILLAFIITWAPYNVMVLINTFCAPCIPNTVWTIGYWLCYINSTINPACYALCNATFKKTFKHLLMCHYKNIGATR
Outline: as §1

M4 = target: T4, M4 (Homo sapiens, UniProt P08173); experiment: Potentiation of ~EC20 ACh, calcium mobilization in M4/Gqi5 CHO cells; settings: up to 30 μM
T4 sequence (P08173 1-479): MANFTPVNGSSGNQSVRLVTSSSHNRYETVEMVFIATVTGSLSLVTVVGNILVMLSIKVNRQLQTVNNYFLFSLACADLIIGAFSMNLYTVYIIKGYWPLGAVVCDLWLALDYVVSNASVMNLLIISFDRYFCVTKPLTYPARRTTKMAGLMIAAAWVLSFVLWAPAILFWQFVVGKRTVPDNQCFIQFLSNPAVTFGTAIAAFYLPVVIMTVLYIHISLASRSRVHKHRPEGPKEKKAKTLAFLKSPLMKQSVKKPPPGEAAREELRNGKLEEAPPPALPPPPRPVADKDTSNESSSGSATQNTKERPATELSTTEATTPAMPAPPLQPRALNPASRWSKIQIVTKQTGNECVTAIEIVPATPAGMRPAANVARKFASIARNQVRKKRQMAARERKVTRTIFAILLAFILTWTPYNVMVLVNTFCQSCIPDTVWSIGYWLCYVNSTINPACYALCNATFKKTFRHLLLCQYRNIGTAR
Outline: as §1

M1 [2] = target: T2, M1; settings: M1 EC50 ratio

Chain of M3 (P20309 whole entry): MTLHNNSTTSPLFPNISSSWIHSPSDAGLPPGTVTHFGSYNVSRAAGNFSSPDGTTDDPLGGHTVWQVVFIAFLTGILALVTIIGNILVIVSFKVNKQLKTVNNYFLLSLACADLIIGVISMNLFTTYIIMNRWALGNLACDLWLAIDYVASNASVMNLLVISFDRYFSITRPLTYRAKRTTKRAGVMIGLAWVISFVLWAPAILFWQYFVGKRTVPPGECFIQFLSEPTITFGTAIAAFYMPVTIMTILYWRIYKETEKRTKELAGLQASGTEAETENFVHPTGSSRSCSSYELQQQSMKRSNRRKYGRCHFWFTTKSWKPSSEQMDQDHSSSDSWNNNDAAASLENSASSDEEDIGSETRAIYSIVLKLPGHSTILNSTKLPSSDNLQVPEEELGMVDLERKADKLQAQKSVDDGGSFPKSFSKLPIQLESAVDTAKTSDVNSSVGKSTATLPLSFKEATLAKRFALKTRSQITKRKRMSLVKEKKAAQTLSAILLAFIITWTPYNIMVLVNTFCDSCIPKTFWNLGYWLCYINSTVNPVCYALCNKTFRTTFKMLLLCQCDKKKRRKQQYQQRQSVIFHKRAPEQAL

Compound	selectivity versus M3 (M3; CRC in presence of ~EC20 ACh)	selectivity versus M5 (M5; CRC in presence of ~EC20 ACh)	Fold-shift of the ACh CRC at M5 (M1 [1]; 10 μM compound)	intrinsic allosteric agonism (M1 [1]; M1 fold-shift experiment, at 30 μM) [%]	activation of M2 (M2)	activation of M3 (M3; up to 30 μM)	activation of M4 (M4)	increase in potency over VU0365137 (9a) (M1 [2])	activation of M5 (M5; up to 30 μM)	Fold-shift of the ACh CRC at M5 (M1 [1]; 30 μM compound)
Cn1cc(-c2ccc(CN3C(=O)C(=O)c4ccccc43)cc2)cn1 [Compound 9a]	good selectivity	good selectivity	approximately 5 fold	~30	–	–	–	–	–	–
Cn1cc(-c2ccc(CN3C(=O)C(=O)c4ccccc43)c(F)c2)cn1 [Compound 12a]	–	–	–	–	minimal/no activation	minimal/no activation	minimal/no activation	three-fold increase	minimal/no activation	approximately 3 fold
